Data from ChEMBL document CHEMBL1671680, “Pradimicin S, a highly soluble nonpeptidic small-size carbohydrate-binding antibiotic, is an anti-HIV drug lead for both microbicidal and systemic use” (Antimicrob Agents Chemother, 2010).
Active and inactive are the calls of the source. The rule behind the calls is not given here.

Columns and labels:
PBMC [1] = assay: Immunostimulatory activity against human PBMC assessed as suppression of IL-13 production at 21 uM after 72 hrs; assay type: functional
Outline: (§1)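 Unstimulated PBMCs and PHA-blasts from three donors, in three independent experiments, cultured with test compound at 20 μg/ml (21 or 22 μM). Supernatants collected after 72 h. The cytokine profile was read on a Bio-Plex 27-plex human cytokine bead immunoassay, using beads coupled to cytokine-specific monoclonal antibodies and run per the kit instructions.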

PBMC [2] = assay: Immunostimulatory activity against human PBMC assessed as G-CSF production at 22 uM after 72 hrs; assay type: functional, cell-based
[3] = test system: Human immunodeficiency virus 1; assay: Antiviral activity against compound pretreated HIV-1 3B isolate 42 harboring gp120 mutant infected in human CEM cells assessed as inhibition of virus-induced cytopathicity after 3 to 4 days by microscopic analysis; assay type: functional, organism-based; details: Human immunodeficiency virus 1, 3B isolate 42, CCRF-CEM
Outline: (§2)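 CEM or C8166 cells at 5 × 10^5/ml infected with HIV-1 at 100 CCID50 per ml, then mixed 1:1 with compound dilutions and held at 37°C for 3–4 days. Giant cells were counted microscopically at ×100 against untreated infected cultures. EC50 is the concentration cutting syncytium formation by 50%.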

PBMC [4] = assay: Immunostimulatory activity against human PBMC assessed as IL-4 production at 21 uM after 72 hrs; assay type: functional, cell-based; outline: as §1
PBMC [5] = assay: Immunostimulatory activity against human PBMC assessed as IL-13 production at 22 uM after 72 hrs; assay type: functional, cell-based; outline: as §1
PBMC [6] = assay: Immunostimulatory activity against human PBMC assessed as G-CSF production at 21 uM after 72 hrs; assay type: functional, cell-based
Outline: (§3)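 PBMCs and PHA blasts from three donors (three independent experiments) cultured with 21 μM compound; supernatants collected at 72 h; cytokines quantified with the Bio-Plex human 27-plex bead immunoassay.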

[7] = Cytotoxicity against human Molt4 cells after 3 to 4 days; assay type: cell-based; details: MOLT-4 cells
Outline: (§4)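 Cells seeded at 20,000–75,000 per well with compound dilutions, incubated 3–4 days at 37°C, and counted on a Coulter particle counter; CC50 is the concentration inhibiting proliferation by 50%.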

PBMC [8] = assay: Immunostimulatory activity against human PBMC assessed as IL-9 production at 21 uM after 72 hrs; assay type: functional, cell-based; outline: as §1
PBMC [9] = assay: Immunostimulatory activity against human PBMC assessed as eotoxin production at 21 uM after 72 hrs; assay type: functional, cell-based
Outline: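 In three independent experiments, PBMCs and PHA-blasts from three donors were cultured with compound for 72 h. Supernatants were analysed with a bead-based 27-plex human cytokine immunoassay covering interleukins, chemokines, growth factors, IFN-γ and TNF-α.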

[10] = Cytotoxicity against human C8166 cells after 3 to 4 days; assay type: cell-based; outline: as §4
[11] = Antiviral activity against SIV mac251 infected in human Raji cells expressing DC-SIGN gene assessed as prevention of syncytium formation between persistently […]-infected Raji cells and uninfected human C8166 cells after 60 mins by ELISA; assay type: functional, cell-based, Simian immunodeficiency virus - mac; details: Simian immunodeficiency virus, 251, Raji, 1 h
[12] = Cytotoxicity against human HeLa cells after 3 to 4 days; assay type: cell-based; outline: as §4
PBMC [13] = assay: Immunostimulatory activity against human PBMC assessed as IL-2 production at 22 uM after 72 hrs; assay type: functional, cell-based; outline: as §1
PBMC [14] = assay: Immunostimulatory activity against human PBMC assessed as suppression of IL-2 production at 22 uM after 72 hrs; assay type: functional; outline: as §1
[15] = test system: Human immunodeficiency virus 1; assay: Binding affinity to HIV-1 3B gp120 after 6 mins by SPR analysis
[16] = test system: Human immunodeficiency virus 1; assay: Antiviral activity against HIV-1 3B infected in human HUT78 cells assessed as prevention of syncytium formation between persistently HIV-1 3B-infected HUT-78 cells and uninfected SupT1 cells after 3 to 4 days by ELISA; assay type: functional, organism-based; details: Human immunodeficiency virus 1, 3B, SUP-T1
PBMC [17] = assay: Immunostimulatory activity against human PBMC assessed as suppression of IL-4 production at 21 uM after 72 hrs; assay type: functional; outline: as §1
[18] = test system: Human immunodeficiency virus 1; assay: Ratio of EC90 to EC50 for R5 tropic HIV-1 clade C isolate ETH2220 infected in human PBMC; assay type: functional
Outline: (§5)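 PBMCs from healthy donors were PHA-stimulated (2 μg/ml, 3 days, 37°C), then seeded at 0.5 × 10^6 per well with compound dilutions in RPMI 1640 with 10% FCS and IL-2 (25 U/ml). Virus was added at 250 pg p24 or p27/ml final. On day 12, supernatant HIV-1 p24 or HIV-2 p27 was measured by ELISA, giving EC50 and EC90.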

[19] = test system: Human immunodeficiency virus 1; assay: Antiviral activity against X4 tropic HIV-1 3B infected in human Raji cells expressing DC-SIGN gene assessed as prevention of syncytium formation between persistently HIV-1 3B-infected Raji cells and uninfected human C8166 cells after 36 to 42 hrs by microscopic analysis; assay type: functional, organism-based; details: Human immunodeficiency virus 1, 3B
Outline: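 Raji/DC-SIGN cells exposed 60 min to HIV-1 IIIB (2.2 × 10^6 pg/ml p24), washed by two centrifugations, then plated with compound dilutions and C8166 cells (10^7/ml, 50 μl); cocultures at 37°C scored microscopically for syncytia at ~36–48 h.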

PBMC [20] = assay: Immunostimulatory activity against human PBMC assessed as IL-13 production at 21 uM after 72 hrs; assay type: functional, cell-based; outline: as §1
PBMC [21] = assay: Immunostimulatory activity against human PBMC assessed as IL-10 production at 21 uM after 72 hrs; assay type: functional, cell-based; outline: as §3
PBMC [22] = assay: Immunostimulatory activity against human PBMC assessed as MCP-1 production at 21 uM after 72 hrs; assay type: functional, cell-based; outline: as §1
[23] = test system: Human immunodeficiency virus 2; assay: Antiviral activity against HIV-2 ROD infected in human CEM cells assessed as inhibition of virus-induced cytopathicity after 3 to 4 days by microscopic analysis; assay type: functional, organism-based; details: Human immunodeficiency virus 2, ISOLATE ROD, CCRF-CEM
Outline: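 CEM cells (5 × 10^5/ml) infected at 100 CCID50/ml, mixed 1:1 with compound dilutions, incubated 3–4 days at 37°C; giant cells counted microscopically against untreated infected controls; EC50 is the concentration preventing syncytium formation by 50%.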

[24] = test system: Human immunodeficiency virus 1; assay: Antiviral activity against HIV-1 3B infected in human C8166 cells assessed as inhibition of virus-induced cytopathicity after 3 to 4 days by microscopic analysis; assay type: functional, organism-based; details: Human immunodeficiency virus 1, 3B; outline: as §2
[25] = test system: Human immunodeficiency virus 1; assay: Antiviral activity against X4 tropic HIV-1 Bal infected in human PBMC assessed as inhibition of viral replication […] by ELISA; assay type: functional, organism-based; details: Human immunodeficiency virus 1, Bal
Outline: (§6)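 PBMCs from healthy donors were stimulated with PHA (2 μg/ml) for 3 days, then seeded at 0.5 × 10^6 cells/well in RPMI 1640 with 10% FCS, IL-2 (25 U/ml) and compound. Virus was added at a final 250 pg p24/ml. Supernatant was taken at day 12 for p24 antigen ELISA.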

PBMC [26] = assay: Immunostimulatory activity against human PBMC assessed as IL-4 production at 22 uM after 72 hrs; assay type: functional, cell-based; outline: as §1
PBMC [27] = assay: Immunostimulatory activity against human PBMC assessed as IL-8 production at 21 uM after 72 hrs; assay type: functional, cell-based; outline: as §1
[28] = test system: Human immunodeficiency virus 1; assay: Ratio of EC90 to EC50 for X4 tropic HIV-1 group O isolate BCF06 infected in human PBMC; assay type: functional; outline: as §5
[29] = test system: Human immunodeficiency virus 1; assay: Antiviral activity against R5 tropic HIV-1 clade B isolate US2 infected in human PBMC assessed as inhibition of viral replication […] by ELISA; assay type: functional, organism-based; details: Human immunodeficiency virus 1, clade B isolate US2; outline: as §6

SMILES	fold change (FC) (PBMC [1])	Activity (PBMC [2])	EC50 [3] [µM]	Activity (PBMC [4])	Activity (PBMC [5])	Activity (PBMC [6])	CC50 [7] [µM]	Activity (PBMC [8])	Activity (PBMC [9])	CC50 [10] [µM]	IC50 [11] [µM]	CC50 [12] [µM]	Activity (PBMC [13])	fold change (FC) (PBMC [14])	Activity [15]	EC50 [16] [µM]	fold change (FC) (PBMC [17])	Ratio [18]	EC50 [19] [µM]	Activity (PBMC [20])	also measured
CN[C@@H]1[C@H](O[C@@H]2OC[C@@H](O)[C@H](O)[C@H]2O)[C@@H](O)[C@H](O[C@H]2c3cc(C)c(C(=O)N[C@H](C)C(=O)O)c(O)c3-c3c(cc4c(c3O)C(=O)c3cc(OC)cc(O)c3C4=O)[C@@H]2O)O[C@@H]1C [PRADIMICIN A]	2	inactive	> 50	inactive	inactive	inactive	> 50	inactive	inactive	> 50	16	> 50	inactive	4	inactive	3.4	2	2	5.4	inactive	Activity (PBMC [21]): inactive; Activity (PBMC [22]): inactive; EC50 [23]: 5.2 µM; EC50 [24]: 2.6 µM; EC50 [25]: 2.2 µM; Activity (PBMC [26]): inactive; Activity (PBMC [27]): inactive; Ratio [28]: 2; EC50 [29]: 6 µM
CN[C@@H]1[C@H](O[C@@H]2O[C@H](CO)[C@@H](O)[C@H](OS(=O)(=O)O)[C@H]2O)[C@@H](O)[C@H](O[C@H]2c3cc(C)c(C(=O)N[C@H](C)C(=O)O)c(O)c3-c3c(cc4c(c3O)C(=O)c3cc(OC)cc(O)c3C4=O)[C@@H]2O)O[C@@H]1C [PRADIMICIN S]	2	inactive	> 50	inactive	inactive	inactive	> 230	inactive	inactive	> 230	16	> 230	inactive	4	inactive	6	2	2	5.1	inactive	Activity (PBMC [21]): inactive; Activity (PBMC [22]): inactive; EC50 [23]: 9.6 µM; EC50 [24]: 5.1 µM; EC50 [25]: 5.3 µM; Activity (PBMC [26]): inactive; Activity (PBMC [27]): inactive; Ratio [28]: 2; EC50 [29]: 11 µM
